Reference: ChEMBL document CHEMBL3046199, “Synthesis and antiviral activities of pyrazole derivatives containing an oxime moiety” (J Agric Food Chem, 2008)

Key:
[1] = system: Tobacco mosaic virus; test: In vivo antiviral activity against Tobacco mosaic virus (TMV) infected left side of tobacco leaves assessed as inactivation effect at 500 ug/ml co-incubated with virus for 30 min before inoculation onto leaves measured at 3-4 days after viral challenge; type: functional
[2] = system: Tobacco mosaic virus; test: In vivo antiviral activity against Tobacco mosaic virus (TMV) infected left side of tobacco leaves assessed as protective effect at 500 ug/ml treated 12 hr before viral inoculation measured at 3-4 days after viral challenge; type: functional
In short: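 TMV purified from inoculated N. tabacum upper leaves (ground in phosphate buffer, filtered, centrifuged at 10000g, twice PEG-treated, all at 4 °C), concentration from A260. Compound solution smeared on left half of same-age N. tabacum leaves, solvent on right half as control. Leaves inoculated 12 h later by brush with 6 × 10^-3 mg/mL TMV over silicon carbide. Local lesions counted 3-4 days post-inoculation, three repetitions. Inhibition % = (control lesions − treated lesions)/control lesions × 100.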

[3] = system: Tobacco mosaic virus; test: In vivo antiviral activity against Tobacco mosaic virus (TMV) infected left side of tobacco leaves assessed as curative effect at 500 ug/ml treated after viral inoculation measured at 3-4 days after viral challenge; type: functional
[4] = system: Tobacco mosaic virus; test: In vivo antiviral activity against Tobacco mosaic virus (TMV) infected left side of tobacco leaves assessed as inactivation effect at 125 ug/ml co-incubated with virus for 30 min before inoculation onto leaves measured at 3-4 days after viral challenge; type: functional
[5] = system: Tobacco mosaic virus; test: In vivo antiviral activity against Tobacco mosaic virus (TMV) infected left side of tobacco leaves assessed as inactivation effect co-incubated with virus for 30 min before inoculation onto leaves measured at 3-4 days after viral challenge; type: functional, organism-based
[6] = system: Tobacco mosaic virus; test: In vivo antiviral activity against Tobacco mosaic virus (TMV) infected left side of tobacco leaves assessed as inactivation effect at 250 ug/ml co-incubated with virus for 30 min before inoculation onto leaves measured at 3-4 days after viral challenge; type: functional
[7] = system: Tobacco mosaic virus; test: In vivo antiviral activity against Tobacco mosaic virus (TMV) infected left side of tobacco leaves assessed as inactivation effect at […] ug/ml co-incubated with virus for 30 min before inoculation onto leaves measured at 3-4 days after viral challenge; type: functional
[8] = system: Tobacco mosaic virus; test: In vivo antiviral activity against Tobacco mosaic virus (TMV) infected left side of tobacco leaves assessed as inactivation effect at 62.5 ug/ml co-incubated with virus for 30 min before inoculation onto leaves measured at 3-4 days after viral challenge; type: functional

Structure (SMILES) | Activity [1] [%] | Activity [2] [%] | Activity [3] [%] | Activity [4] [%] | EC50 [5] [mg/L] | Activity [6] [%] | Activity [7] [%] | Activity [8] [%]
Cc1nn(-c2ccccc2)c(Sc2ccc(F)cc2)c1/C=N/OCc1c(C)nn(-c2ccc(Cl)cc2)c1Cl | 55.9 | 32 | 35.6 |  |  |  |  | 
Cc1ccc(-n2nc(C)c(/C=N/OCc3c(C)nn(-c4ccc(Cl)cc4)c3Cl)c2Sc2ccc(F)cc2)cc1 | 43 | 19 | 31.9 |  |  |  |  | 
CNCC(=O)N[C@@H](CO)C(=O)N[C@H]1[C@H](O)[C@@H](O)[C@H](n2ccc(N)nc2=O)O[C@@H]1C(N)=O [NINGNANMYCIN] | 98 | 57 | 54.8 | 72 | 52.7 | 81.1 | 44 | 59.9
Cc1ccc(-n2nc(C)c(CO/N=C/c3c(C)nn(-c4ccc(C)cc4)c3Sc3ccc(F)cc3)c2Cl)cc1 | 50.9 | 41 | 22 |  |  |  |  | 
COc1ccc(Sc2c(/C=N/OCc3ccc(Cl)nc3)c(C)nn2-c2ccccc2)cc1 | 71.2 | 16.4 | 26.6 | 48.9 | 115 | 65 | 32 | 41
Cc1nn(-c2ccc(Cl)cc2)c(S(=O)(=O)c2ccc(F)cc2)c1/C=N/OCc1ccc(Cl)nc1 | 44.1 | 42.2 | 7.7 |  |  |  |  | 
Cc1ccc(-n2nc(C)c(/C=N/OCc3ccc(Cl)nc3)c2S(=O)(=O)c2ccc(F)cc2)cc1 | 11 | 28.2 | 22 |  |  |  |  | 
Cc1ccc(Sc2c(/C=N/OCc3c(C)nn(-c4ccc(C)cc4)c3Cl)c(C)nn2-c2ccc(C)cc2)cc1 | 51.2 | 44.8 | 38.9 |  |  |  |  | 
COc1ccc(S(=O)(=O)c2c(/C=N/OCc3ccc(Cl)nc3)c(C)nn2-c2ccccc2)cc1 | 30.1 | 29.8 | 15.6 |  |  |  |  | 
Cc1nn(-c2ccccc2)c(Sc2ccc(F)cc2)c1/C=N/OCc1ccc(Cl)nc1 | 65.9 | 18.9 | 24 |  |  |  |  | 
Cc1ccc(S(=O)(=O)c2c(/C=N/OCc3ccc(Cl)nc3)c(C)nn2-c2ccc(Cl)cc2)cc1 | 33.3 | 31.3 | 9.2 |  |  |  |  | 
Cc1ccc(Sc2c(/C=N/OCc3ccc(Cl)nc3)c(C)nn2-c2ccccc2)cc1 | 90.4 | 31.3 | 47 | 69.2 | 58.7 | 76 | 40.1 | 55.1
Cc1nn(-c2ccccc2)c(S(=O)(=O)c2ccc(F)cc2)c1/C=N/OCc1ccc(Cl)nc1 | 20.6 | 40.2 | 21.7 |  |  |  |  | 
Cc1nn(-c2ccc(Cl)cc2)c(Sc2ccc(F)cc2)c1/C=N/OCc1ccc(Cl)nc1 | 80.6 | 43.5 | 37.3 | 53 | 65.3 | 65.7 | 40.6 | 51.2
Cc1nn(-c2cccc(Cl)c2)c(Sc2ccc(F)cc2)c1/C=N/OCc1ccc(Cl)nc1 | 61.7 | 28.6 | 34.3 |  |  |  |  | 
Cc1nn(-c2cccc(Cl)c2)c(S(=O)(=O)c2ccc(F)cc2)c1/C=N/OCc1ccc(Cl)nc1 | 30 | 12.9 | 11 |  |  |  |  | 
Cc1ccc(Sc2c(/C=N/OCc3ccc(Cl)nc3)c(C)nn2-c2ccc(Cl)cc2)cc1 | 61.2 | 37.7 | 26 |  |  |  |  | 
COc1ccc(S(=O)(=O)c2c(/C=N/OCc3ccc(Cl)nc3)c(C)nn2-c2ccc(Cl)cc2)cc1 | 30.9 | 16.4 | 3.6 |  |  |  |  | 
Cc1ccc(S(=O)(=O)c2c(/C=N/OCc3ccc(Cl)nc3)c(C)nn2-c2ccccc2)cc1 | 45 | 28 | 9 |  |  |  |  | 
Cc1ccc(-n2nc(C)c(/C=N/OCc3ccc(Cl)nc3)c2Sc2ccc(F)cc2)cc1 | 56.6 | 31 | 22 |  |  |  |  | 
COc1ccc(Sc2c(/C=N/OCc3ccc(Cl)nc3)c(C)nn2-c2ccc(Cl)cc2)cc1 | 34.5 | 22 | 12.9 |  |  |  |  | 
Cc1ccc(Sc2c(/C=N/OCc3c(C)nn(-c4ccc(C)cc4)c3Cl)c(C)nn2-c2ccc(Cl)cc2)cc1 | 36.7 | 21 | 18.9 |  |  |  |  | 
Cc1ccc(Sc2c(/C=N/OCc3ccc(Cl)nc3)c(C)nn2-c2ccc(C)cc2)cc1 | 61 | 15.7 | 32.1 |  |  |  |  | 
